Assay [1] addresses T1, Alpha-1B adrenergic receptor (Homo sapiens, UniProt P35368).
T1 sequence (P35368 whole entry): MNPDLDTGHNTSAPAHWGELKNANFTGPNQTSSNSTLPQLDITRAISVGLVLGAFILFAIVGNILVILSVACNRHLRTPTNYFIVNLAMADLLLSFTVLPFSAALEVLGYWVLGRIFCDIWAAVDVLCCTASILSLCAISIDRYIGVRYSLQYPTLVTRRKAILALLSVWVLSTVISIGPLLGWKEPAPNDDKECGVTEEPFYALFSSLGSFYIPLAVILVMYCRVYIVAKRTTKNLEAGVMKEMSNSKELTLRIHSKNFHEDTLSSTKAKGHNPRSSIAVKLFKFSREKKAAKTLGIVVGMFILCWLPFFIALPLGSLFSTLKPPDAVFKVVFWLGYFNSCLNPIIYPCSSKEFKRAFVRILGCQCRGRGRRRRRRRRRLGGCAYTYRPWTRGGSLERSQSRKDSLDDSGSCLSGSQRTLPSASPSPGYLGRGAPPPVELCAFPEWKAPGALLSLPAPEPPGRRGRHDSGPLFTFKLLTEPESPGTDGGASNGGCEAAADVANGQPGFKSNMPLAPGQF
As to the kind of experiment: In vitro binding affinity at human Alpha-1B adrenergic receptor. An outline of the steps:
(§1)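 Human α1A-, α1B- or α1D-AR stably expressed in HEK293 cells (calcium phosphate transfection, subclones chosen for high expression); membranes from scraped, homogenized cells spun at 30000g. Three experiments in duplicate, mean ± SE.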

Assay [2] deals with T2, Alpha-1D adrenergic receptor (Homo sapiens, UniProt P25100).
T2 sequence (P25100 whole entry): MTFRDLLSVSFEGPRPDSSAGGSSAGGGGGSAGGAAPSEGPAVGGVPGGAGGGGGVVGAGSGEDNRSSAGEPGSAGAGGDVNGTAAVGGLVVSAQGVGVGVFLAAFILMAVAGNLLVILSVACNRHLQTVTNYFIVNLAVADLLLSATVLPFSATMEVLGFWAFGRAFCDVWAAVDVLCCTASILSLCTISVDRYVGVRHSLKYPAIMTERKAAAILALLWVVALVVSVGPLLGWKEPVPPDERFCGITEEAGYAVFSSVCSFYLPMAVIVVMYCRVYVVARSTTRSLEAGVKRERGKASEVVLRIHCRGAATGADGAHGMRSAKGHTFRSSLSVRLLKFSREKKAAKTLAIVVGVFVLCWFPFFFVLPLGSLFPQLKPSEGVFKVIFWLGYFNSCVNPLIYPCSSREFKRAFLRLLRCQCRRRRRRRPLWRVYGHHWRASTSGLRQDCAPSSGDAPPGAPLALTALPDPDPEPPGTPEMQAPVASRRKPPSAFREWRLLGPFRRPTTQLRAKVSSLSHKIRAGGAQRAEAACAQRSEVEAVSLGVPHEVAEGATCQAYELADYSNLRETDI
Put plainly: In vitro binding affinity at human Alpha-1D adrenergic receptor. An outline of the steps: as §1

In assay [3] the target is T3, Alpha-1A adrenergic receptor (Homo sapiens, UniProt P35348).
T3 sequence (P35348 whole entry): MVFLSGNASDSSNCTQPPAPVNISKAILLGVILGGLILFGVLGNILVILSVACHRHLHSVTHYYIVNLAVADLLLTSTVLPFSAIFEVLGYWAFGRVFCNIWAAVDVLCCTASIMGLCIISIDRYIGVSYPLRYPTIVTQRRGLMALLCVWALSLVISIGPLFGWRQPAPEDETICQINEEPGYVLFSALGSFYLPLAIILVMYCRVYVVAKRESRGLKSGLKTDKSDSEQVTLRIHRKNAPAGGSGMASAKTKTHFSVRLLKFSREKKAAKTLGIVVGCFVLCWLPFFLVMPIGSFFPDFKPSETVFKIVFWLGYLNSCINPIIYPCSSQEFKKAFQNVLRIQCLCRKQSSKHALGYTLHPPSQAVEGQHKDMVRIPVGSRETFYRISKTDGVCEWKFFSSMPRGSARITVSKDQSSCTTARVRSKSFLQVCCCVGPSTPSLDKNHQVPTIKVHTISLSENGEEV
As to the kind of experiment: In vitro binding affinity at human Alpha-1A adrenergic receptor. The essentials: as §1

Assay [4] addresses Adrenergic receptor alpha-1 (Homo sapiens) (UniProt P35348+P25100+P35368). Put plainly: Selectivity for alpha 1A-Adrenergic receptors compared to 1D-Adrenergic receptors. Format: protein assay.
Assay [5] deals with T2, Alpha-1D adrenergic receptor. As to the kind of experiment: Binding affinity towards Alpha-1D adrenergic receptor. The essentials:
as §1

Assay [6] addresses T3, Alpha-1A adrenergic receptor. As to the kind of experiment: Binding affinity towards Alpha-1A adrenergic receptor. An outline of the steps:
as §1

Assay [7] is filed under the species Rattus norvegicus. As to the kind of experiment: Inhibition of [3H]inositol Phosphate formation by 100 uM norepinephrine in rat hippocampal slices. In kind it is functional, Hippocampus. An outline of the steps: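 Rat hippocampal slices equilibrated in Krebs-Henseleit buffer (pH 7.4, 95% O2/5% CO2) at 37 °C for 30 min, labeled 60 min with 0.3 µM myo-[2-3H]inositol. LiCl 7 mM added, then 100 µM norepinephrine 10 min later, test compound (1 µM) 5 min before agonist. After 60 min, stopped with chloroform/methanol; [3H]inositol monophosphate isolated by anion exchange, dpm/mg protein, ≥4 determinations.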

pKi: −log10 of the molar value.

By pKi is commonly meant the Ki on a negative log10 scale, so that one unit is a factor of ten. As to `COc1cc2c(cc1O)CCN1Cc3c(ccc(O)c3OC)C[C@@H]21`, the pKi in assay [1] was 6.44; in assay [2] it was 7.60; in assay [3], 6.21. In assay [4], the Ratio amounted to 24.6.

`CCCCc1ccc(N2CCN(CCn3c(=O)[nH]c4c([nH]c5ccccc54)c3=O)CC2)cc1` had a pKi in assay [5] of 6.61.

In turn, `CCC(C)c1ccc(N2CCN(CCn3c(=O)[nH]c4c([nH]c5ccccc54)c3=O)CC2)cc1` (configuration not stated) showed a negative-log Ki (pKi) in assay [5] of 7.22.

Regarding `CC(C)c1ccc(N2CCN(CCn3cnc4c5ccccc5nc-4c3O)CC2)cc1`, the negative logarithm of the Ki (pKi) in assay [5], in assay [6] and in assay [1] was under 5.00 each time.

`CC(C)c1ccc(N2CCN(CCn3c(=O)[nH]c4c([nH]c5ccccc54)c3=O)CC2)cc1`: the pKi in assay [5] is 7.45; in assay [1] it was 5.02.

Turning to `CCOc1ccccc1N1CCN(CCn2cnc3c4ccccc4nc-3c2O)CC1`, the pKi was 8.22 in assay [5], 8.01 in assay [6] and 7.21 in assay [1].

On to `O=c1[nH]c2c([nH]c3ccccc32)c(=O)n1CCN1CCN(c2ccccc2O)CC1`, for which the pKi in assay [5] is 9.20; in assay [6], 8.05; in assay [1] it was 7.93.

Turning to `O=c1[nH]c2c([nH]c3ccccc32)c(=O)n1CCN1CCN(c2ccccc2Cl)CC1`, the pKi in assay [5] was 8.44; in assay [6], 8.33; in assay [1], 8.59.

In the case of `COc1ccccc1N1CCN(CCn2c(=O)[nH]c3c([nH]c4ccccc43)c2=O)CC1`, the pKi in assay [1] is 8.74. For the same compound, the Activity in assay [7] is reported as 3987 dpm (mg of protein)-1.

On to `Cc1nc2c3ccccc3nc-2c(O)n1CCN1CCN2c3ccccc3OCC2C1` (configuration not stated), for which the negative-log Ki (pKi) in assay [5], in assay [6] and in assay [1] was under 5.00 in each case.

In the case of `CCOc1ccccc1N1CCN(CCn2c(=O)[nH]c3c([nH]c4ccccc43)c2=O)CC1`, the pKi in assay [5] is 8.80; in assay [6] it was 8.14; in assay [1], 7.84.

In the case of `CCc1nc2c3ccccc3nc-2c(O)n1CCN1CCN(c2ccccc2OC)CC1`, the negative-log Ki (pKi) was 8.16 in assay [5], 7.31 in assay [6] and 6.61 in assay [1].

`COc1ccccc1N1CCN(Cn2nc(-c3ccccc3)c3c(C)onc3c2=O)CC1` had a pKi in assay [2] of 6.50.

As to `CC(C)(C)c1ccc(N2CCN(CCn3cnc4c5ccccc5nc-4c3O)CC2)cc1`, the pKi in assay [5], in assay [6] and in assay [1] was under 5.00 in each case.

As for `COc1ccccc1N1CCN(CCCn2cnc3c4ccccc4nc-3c2O)CC1`, the pKi was 7.79 in assay [5], 7.78 in assay [6] and 6.79 in assay [1].

Broadly, the inhibition is the drop in the measured response relative to a control, in per cent. Low values mean a response near the control, high ones a response far below the control. In assay [6], `CC(C)(C)c1ccc(N2CCN(CCn3c(=O)[nH]c4c([nH]c5ccccc54)c3=O)CC2)cc1` had an inhibition at 1 µM of 8%. The Activity in assay [7] was 10390 dpm (mg of protein)-1.

Compound `O=c1[nH]c2c([nH]c3ccccc32)c(=O)n1CCN1CCN(c2ccc(C3CCCCC3)cc2)CC1` showed an inhibition at 1 µM in assay [6] of 7%.

`COc1ccccc1N1CCN(CCn2nc(-c3ccccc3)c3c(C)onc3c2=O)CC1`: the pKi in assay [1] is 7.51; in assay [2] it was 8.82; in assay [3], 8.85. For the same compound, the Ratio in assay [4] amounted to 0.9.

With `Cc1nc2c3ccccc3nc-2c(O)n1CCN1CCN(c2ccc(C(C)C)cc2)CC1`, the pKi was 5.77 in assay [5], 5.45 in assay [6] and 5.39 in assay [1].

In the case of `Cc1nc2c3ccccc3nc-2c(O)n1CCN1CCN(c2ccc(C(C)(C)C)cc2)CC1`, the pKi in assay [5] was 7.01; in assay [6], 6.22; in assay [1], 5.69.

On to `COc1ccccc1N1CCN(CCn2cnc3c4ccccc4nc-3c2O)CC1`, for which the pKi in assay [5] was 9.14; in assay [6], 8.85; in assay [1], 7.86.

For `N#CCc1ccc(N2CCN(CCn3c(=O)[nH]c4c([nH]c5ccccc54)c3=O)CC2)cc1`, the pKi in assay [5] was 8.00.

With `CC(C)c1ccc(N2CCN(CCn3c(=O)[nH]c4c(sc5ccccc54)c3=O)CC2)cc1`, the pKi in assay [5] is 6.90.

Consider `COc1ccccc1N1CCN(CCCn2c(C)nc3c4ccccc4nc-3c2O)CC1`, for which the pKi in assay [5] was 8.59; in assay [6], 8.31; in assay [1], 7.57.

Regarding `O=c1[nH]c2c([nH]c3ccccc32)c(=O)n1CCN1CCN2c3ccccc3OCC2C1` (configuration not stated), the figures for the pKi in assay [5], in assay [6] and in assay [1] were 6.90, 5.10 and 5.11, respectively.

`CCc1nc2c3ccccc3nc-2c(O)n1CCCN1CCN(c2ccccc2OC)CC1`: the negative-log Ki (pKi) is 7.90 in assay [5], 7.97 in assay [6] and 7.56 in assay [1].

Consider `COc1ccccc1C1CCN(CCn2c(=O)[nH]c3c([nH]c4ccccc43)c2=O)CC1`, for which the results for the negative logarithm of the Ki (pKi) in assay [5], in assay [6] and in assay [1] were 9.03, 8.81 and 8.54, respectively.

`C=Cc1sc2ccc(Cl)c3c2c1CN(C)CC3`: the Ratio in assay [4] was 22.5.

In turn, `COc1ccccc1N1CCN(CCn2c(C)nc3c4ccccc4nc-3c2O)CC1` showed a pKi in assay [1] of 7.68.

Regarding `C[C@H](CN1CCN(c2cc(F)c(F)cc2F)CC1)N1C(=O)CC2(CCCC2)CC1=O`, the pKi in assay [2] was 8.80; in assay [3] it was 6.53.

The record behind these values is ChEMBL document CHEMBL1145826, “New pyrimido[5,4-b]indoles as ligands for alpha(1)-adrenoceptor subtypes” (J Med Chem, 2003).
